In paper PMC10784415 (Developmental dynamics : an official publication of the …, 2023):

How the values were obtained:
[1] = Toxicokinetics of infigratinib in juvenile rat plasma after oral gavage; assay type: in vivo, Crl:WI(Han) rat; settings: Crl:WI(Han), rat, plasma, po
[2] = Body weight at time of sacrifice; assay type: in vivo, rat; settings: female rats, high dose, PND37, vs vehicle and low dose; non-significant
Procedure, shortened: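 Male and female Wistar rats received a daily oral gavage of vehicle (acetate buffer pH 4.68:PEG300, 50:50 v/v) or test compound at 0.1 or 1.0 mg/kg, starting on PND7. Rats were euthanized on PND14 or PND37, and body weight was recorded at sacrifice.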

[3] = system: CYP 3A4; settings: liver; cited from earlier work
[4] = female, 0.1 mg/kg/day, Female rats, 0.1 mg/kg/day oral, PND 35
[5] = female, 0.1 mg/kg/day, Female rats, 0.1 mg/kg/day oral, PND 7
[6] = female, 0.1 mg/kg/day, Female rats, 0.1 mg/kg/day oral, PND 12
[7] = female, 0.1 mg/kg/day, Female rats, 0.1 mg/kg/day oral, PND 23
[8] = female, 0.3 mg/kg/day, Female rats, 0.3 mg/kg/day oral, PND 7
[9] = female, 0.3 mg/kg/day, Female rats, 0.3 mg/kg/day oral, PND 12
[10] = female, 0.3 mg/kg/day, Female rats, 0.3 mg/kg/day oral, PND 23
[11] = female, 0.3 mg/kg/day, Female rats, 0.3 mg/kg/day oral, PND 35
[12] = female, 1 mg/kg/day, Female rats, 1.0 mg/kg/day oral, PND 7
[13] = female, 1 mg/kg/day, Female rats, 1.0 mg/kg/day oral, PND 12
[14] = female, 1 mg/kg/day, Female rats, 1.0 mg/kg/day oral, PND 23
[15] = female, 1 mg/kg/day, Female rats, 1.0 mg/kg/day oral, PND 35
[16] = male, 0.1 mg/kg/day, Male rats, 0.1 mg/kg/day oral, PND 7
[17] = male, 0.1 mg/kg/day, Male rats, 0.1 mg/kg/day oral, PND 12
[18] = male, 0.1 mg/kg/day, Male rats, 0.1 mg/kg/day oral, PND 23
[19] = male, 0.1 mg/kg/day, Male rats, 0.1 mg/kg/day oral, PND 35
[20] = male, 0.3 mg/kg/day, Male rats, 0.3 mg/kg/day oral, PND 7
[21] = male, 0.3 mg/kg/day, Male rats, 0.3 mg/kg/day oral, PND 12
[22] = male, 0.3 mg/kg/day, Male rats, 0.3 mg/kg/day oral, PND 23
[23] = male, 0.3 mg/kg/day, Male rats, 0.3 mg/kg/day oral, PND 35
[24] = male, 1 mg/kg/day, Male rats, 1.0 mg/kg/day oral, PND 7
[25] = male, 1 mg/kg/day, Male rats, 1.0 mg/kg/day oral, PND 12
[26] = male, 1 mg/kg/day, Male rats, 1.0 mg/kg/day oral, PND 23
[27] = male, 1 mg/kg/day, Male rats, 1.0 mg/kg/day oral, PND 35

CCN1CCN(c2ccc(Nc3cc(N(C)C(=O)Nc4c(Cl)c(OC)cc(OC)c4Cl)ncn3)cc2)CC1 [infigratinib, 3-(2,6-Dichloro-3,5-dimethoxy-phenyl)-1-{6-[4-(4-ethyl-piperazin-1-yl)-phenylamino]-pyrimidin-4-yl}-1-methyl-urea]
AUC(0-t) [1, 4]: 1.4 ng·h/mL
Cmax [1, 5]: 4.18 ng/mL
Cmax [1, 6]: 3.4 ng/mL
Cmax [1, 7]: 0.78 ng/mL
Cmax [1, 4]: 0.3 ng/mL
half-life ([1]; female, 0.1 mg/kg/day, T1/2, Female rats, 0.1 mg/kg/day oral, PND 7): 4.7 h
half-life ([1]; female, 0.1 mg/kg/day, T1/2, Female rats, 0.1 mg/kg/day oral, PND 12): 5.66 h
Tmax [1, 5]: 3 h
Tmax [1, 6]: 3 h
Tmax [1, 7]: 3 h
Tmax [1, 4]: 1 h
AUC(0-t) [1, 8]: 183 ng·h/mL
AUC(0-t) [1, 9]: 137 ng·h/mL
AUC(0-t) [1, 10]: 18.8 ng·h/mL
AUC(0-t) [1, 11]: 4.54 ng·h/mL
Cmax [1, 8]: 19.4 ng/mL
Cmax [1, 9]: 14.9 ng/mL
Cmax [1, 10]: 2.25 ng/mL
Cmax [1, 11]: 0.66 ng/mL
half-life ([1]; female, 0.3 mg/kg/day, T1/2, Female rats, 0.3 mg/kg/day oral, PND 7): 4.26 h
half-life ([1]; female, 0.3 mg/kg/day, T1/2, Female rats, 0.3 mg/kg/day oral, PND 12): 3.82 h
half-life ([1]; female, 0.3 mg/kg/day, T1/2, Female rats, 0.3 mg/kg/day oral, PND 23): 4.53 h
Tmax [1, 8]: 3 h
Tmax [1, 9]: 3 h
Tmax [1, 10]: 3 h
Tmax [1, 11]: 3 h
AUC(0-t) [1, 12]: 516 ng·h/mL
AUC(0-t) [1, 13]: 593 ng·h/mL
AUC(0-t) [1, 14]: 73 ng·h/mL
Cmax [1, 12]: 53.2 ng/mL
Cmax [1, 13]: 56.6 ng/mL
Cmax [1, 14]: 10.4 ng/mL
Cmax [1, 15]: 4.04 ng/mL
half-life ([1]; female, 1 mg/kg/day, T1/2, Female rats, 1.0 mg/kg/day oral, PND 7): 5.23 h
half-life ([1]; female, 1 mg/kg/day, T1/2, Female rats, 1.0 mg/kg/day oral, PND 12): 3.97 h
half-life ([1]; female, 1 mg/kg/day, T1/2, Female rats, 1.0 mg/kg/day oral, PND 23): 3.25 h
half-life ([1]; female, 1 mg/kg/day, T1/2, Female rats, 1.0 mg/kg/day oral, PND 35): 2.51 h
Tmax [1, 12]: 3 h
Tmax [1, 13]: 1 h
Tmax [1, 14]: 1 h
Tmax [1, 15]: 1 h
AUC(0-t) [1, 16]: 31.9 ng·h/mL
AUC(0-t) [1, 17]: 39.4 ng·h/mL
AUC(0-t) [1, 18]: 3.81 ng·h/mL
AUC(0-t) [1, 19]: 1.95 ng·h/mL
Cmax [1, 16]: 3.21 ng/mL
Cmax [1, 17]: 3.32 ng/mL
Cmax [1, 18]: 0.577 ng/mL
Cmax [1, 19]: 0.307 ng/mL
half-life ([1]; male, 0.1 mg/kg/day, T1/2, Male rats, 0.1 mg/kg/day oral, PND 7): 5.1 h
half-life ([1]; male, 0.1 mg/kg/day, T1/2, Male rats, 0.1 mg/kg/day oral, PND 12): 6.34 h
half-life ([1]; male, 0.1 mg/kg/day, T1/2, Male rats, 0.1 mg/kg/day oral, PND 35): 2.2 h
Tmax [1, 16]: 3 h
Tmax [1, 17]: 3 h
Tmax [1, 18]: 3 h
Tmax [1, 19]: 1 h
AUC(0-t) [1, 20]: 114 ng·h/mL
AUC(0-t) [1, 21]: 149 ng·h/mL
AUC(0-t) [1, 22]: 21.5 ng·h/mL
AUC(0-t) [1, 23]: 6 ng·h/mL
Cmax [1, 20]: 11.6 ng/mL
Cmax [1, 21]: 14.1 ng/mL
Cmax [1, 22]: 2.13 ng/mL
Cmax [1, 23]: 0.924 ng/mL
half-life ([1]; male, 0.3 mg/kg/day, T1/2, Male rats, 0.3 mg/kg/day oral, PND 7): 5.58 h
half-life ([1]; male, 0.3 mg/kg/day, T1/2, Male rats, 0.3 mg/kg/day oral, PND 12): 3.75 h
half-life ([1]; male, 0.3 mg/kg/day, T1/2, Male rats, 0.3 mg/kg/day oral, PND 23): 4.37 h
Tmax [1, 20]: 3 h
Tmax [1, 21]: 3 h
Tmax [1, 22]: 3 h
Tmax [1, 23]: 3 h
AUC(0-t) [1, 24]: 375 ng·h/mL
AUC(0-t) [1, 25]: 596 ng·h/mL
AUC(0-t) [1, 26]: 87.2 ng·h/mL
AUC(0-t) [1, 27]: 24.3 ng·h/mL
Cmax [1, 24]: 37.3 ng/mL
Cmax [1, 25]: 68.8 ng/mL
Cmax [1, 26]: 11.2 ng/mL
Cmax [1, 27]: 2.98 ng/mL
half-life ([1]; male, 1 mg/kg/day, T1/2, Male rats, 1.0 mg/kg/day oral, PND 12): 3.33 h
half-life ([1]; male, 1 mg/kg/day, T1/2, Male rats, 1.0 mg/kg/day oral, PND 23): 3.64 h
Tmax [1, 24]: 7 h
Tmax [1, 25]: 3 h
Tmax [1, 26]: 3 h
Tmax [1, 27]: 3 h
Body weight [2]: trend toward lower body weight
Metabolism [3]: metabolized mainly via CYP 3A4
